According to ChEMBL document CHEMBL1154765, “A series of alpha-amino acid ester prodrugs of camptothecin: in vitro hydrolysis and A549 human lung carcinoma cell cytotoxicity” (J Med Chem, 2010):

Experiments:
A549 = assay: Cytotoxicity against human A549 cells after 48 hrs by MTT method; format: functional, cell-based; conditions: A549, 48 h
Summary of the method: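 A549 cells grown in DMEM/F-12 with 10% FBS, 37 °C, 5% CO2; seeded 10,000 cells/well, attached 24 h, then exposed in triplicate to 30 dilutions for 48 h. Washed with PBS, MTT added 5 h at 37 °C in dark, crystals dissolved in SDS/DMF:water, absorbance 570 nm (reference 690 nm). Viability relative to drug-free controls; IC50 from variable-slope sigmoidal fit.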

[1] = Stability in phosphate buffer assessed as half life of camptothecin formation at 5 mg at pH 7 by HPLC; format: physicochemical
Summary of the method: (§1)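 Prodrug (5 mg) in 2 mL 100 mM sodium phosphate buffer on shaker at 37 °C, in triplicate. Aliquots taken at set times, dried, reconstituted in methanol, and analysed by HPLC with fluorescence detection. CPT appearance fit to first-order kinetics, Ct versus C∞; half-life derived from the rate constant.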

[2] = Stability in phosphate buffer assessed as half life of prodrug hydrolysis at 5 mg at pH 7.4 by HPLC; format: physicochemical; conditions: in vitro
Summary of the method: (§2)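 In 100 mM sodium phosphate buffer, 5 mg prodrug per 2 mL, shaken at 37 °C, triplicate runs. Timed aliquots dried, taken up in methanol, and quantified by HPLC with fluorescence detection. Prodrug loss fit to first-order decay, Ct versus C0; half-life obtained from the rate constant.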

[3] = Stability in phosphate buffer assessed as half life of camptothecin formation at 5 mg at pH 7.4 by HPLC; format: physicochemical; conditions: in vitro; summary of the method: as §1
[4] = Stability in phosphate buffer assessed as half life of prodrug hydrolysis at 5 mg at pH 7 by HPLC; format: physicochemical; summary of the method: as §2
[5] = Stability in phosphate buffer assessed as half life of camptothecin formation at 5 mg at pH 6.6 by HPLC; format: physicochemical; conditions: in vitro; summary of the method: as §1
[6] = Stability in phosphate buffer assessed as half life of prodrug hydrolysis at 5 mg at pH 6.6 by HPLC; format: physicochemical; conditions: in vitro; summary of the method: as §2

| SMILES | IC50 (A549) | t1/2 [1] | t1/2 [2] | t1/2 [3] | t1/2 [4] | t1/2 [5] | t1/2 [6] |
| --- | --- | --- | --- | --- | --- | --- | --- |
| CC[C@@]1(O)C(=O)OCc2c1cc1n(c2=O)Cc2cc3ccccc3nc2-1 [CAMPTOTHECIN] | 5.38 nM |  |  |  |  |  |  |
| CC[C@@H](N)C(=O)O[C@]1(CC)C(=O)OCc2c1cc1n(c2=O)Cc2cc3ccccc3nc2-1 | 4.1 nM | 26.27 h | 2.934 h | 25.34 h | 3.197 h | 28.25 h | 4.68 h |
| CCC[C@@H](N)C(=O)O[C@]1(CC)C(=O)OCc2c1cc1n(c2=O)Cc2cc3ccccc3nc2-1 | 5.2 nM | 36.7 h | 2.926 h | 32.31 h | 4.119 h | 38.26 h | 4.652 h |
| CC[C@@]1(OC(=O)[C@@H](C)N)C(=O)OCc2c1cc1n(c2=O)Cc2cc3ccccc3nc2-1 | 120 nM | 16.3 h | 2.496 h | 15.47 h | 2.828 h | 21.31 h | 4.336 h |
| CC[C@@]1(OC(=O)CN)C(=O)OCc2c1cc1n(c2=O)Cc2cc3ccccc3nc2-1 | 12.2 nM | 11.26 h | 1.774 h | 10.79 h | 1.802 h | 11.54 h | 2.564 h |
